Bioassay records as filed in PubChem.
Only some compounds are listed: those with a hit (about 1.9% of all), similar ones and a draw of the others.
PLC-beta3 inh = inhibitors of human phospholipase C beta3; AID 720704; inhibition, % at 12.2 µM; Q01970; Purified PLC-beta3, fluorogenic substrate, fluorescence; 0.18% of 370,000 active; in the data active = inhibition above about 11%
Target sequence (Q01970 whole entry, looked up): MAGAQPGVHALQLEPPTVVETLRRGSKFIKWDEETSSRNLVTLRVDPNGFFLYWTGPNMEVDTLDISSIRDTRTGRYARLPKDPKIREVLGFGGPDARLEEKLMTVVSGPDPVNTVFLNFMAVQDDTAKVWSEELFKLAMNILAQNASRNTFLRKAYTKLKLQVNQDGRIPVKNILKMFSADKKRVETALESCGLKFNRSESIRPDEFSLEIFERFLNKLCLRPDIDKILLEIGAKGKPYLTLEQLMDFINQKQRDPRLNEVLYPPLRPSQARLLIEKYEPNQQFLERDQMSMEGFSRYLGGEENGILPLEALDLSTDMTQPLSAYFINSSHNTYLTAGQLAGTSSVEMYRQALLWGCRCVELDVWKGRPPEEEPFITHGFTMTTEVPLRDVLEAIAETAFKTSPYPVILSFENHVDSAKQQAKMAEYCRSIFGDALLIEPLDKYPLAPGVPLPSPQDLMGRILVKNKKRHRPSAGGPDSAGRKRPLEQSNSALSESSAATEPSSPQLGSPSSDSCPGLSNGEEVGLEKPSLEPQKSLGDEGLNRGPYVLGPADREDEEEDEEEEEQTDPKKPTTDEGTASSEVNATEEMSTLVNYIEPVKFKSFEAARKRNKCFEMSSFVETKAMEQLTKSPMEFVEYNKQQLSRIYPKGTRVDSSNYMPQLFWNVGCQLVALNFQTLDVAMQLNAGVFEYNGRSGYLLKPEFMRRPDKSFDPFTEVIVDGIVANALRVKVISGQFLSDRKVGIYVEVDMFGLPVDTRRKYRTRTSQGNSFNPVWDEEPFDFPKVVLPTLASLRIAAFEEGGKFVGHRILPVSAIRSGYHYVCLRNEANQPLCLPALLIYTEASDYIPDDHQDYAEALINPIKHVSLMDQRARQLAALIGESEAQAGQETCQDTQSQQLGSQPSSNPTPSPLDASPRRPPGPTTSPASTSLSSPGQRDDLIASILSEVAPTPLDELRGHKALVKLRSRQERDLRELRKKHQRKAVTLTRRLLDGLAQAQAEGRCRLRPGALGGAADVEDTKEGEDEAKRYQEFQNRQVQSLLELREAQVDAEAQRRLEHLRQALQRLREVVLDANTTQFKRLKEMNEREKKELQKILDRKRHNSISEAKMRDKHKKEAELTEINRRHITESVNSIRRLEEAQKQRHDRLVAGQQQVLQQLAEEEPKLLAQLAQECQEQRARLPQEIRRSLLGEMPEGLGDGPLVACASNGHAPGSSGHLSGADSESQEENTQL
PLCg1 inh = PLC-gamma1 (human) inhibition, primary screen; inhibition, % at 12.2 µM; 0.84% of 370,000 active; P19174; purified PLC-gamma1, fluorogenic substrate, fluorescence; in the data active = inhibition above about 9.5%
sPLA2-III inh = Blocks human group III sPLA2 activity; 0.56% of 370,000 active; inhibition, % at 12.2 µM; QFRET BODIPY PC-A2 liposome hydrolysis, fluorescence;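 active = inhibition above mean plus 3 SD of compounds lying within the high and low control bounds, cut at about 19% in these data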
TbMetRS inhib = blocks T. brucei methionyl-tRNA synthetase activity; purified T. brucei MetRS, ATP depletion, Kinase-Glo luminescence; AID 624268; inhibition, % at 11.9 µM; 0.4% of 360,000 active;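 active = inhibition above a per-plate cutoff of the control wells' mean inhibition plus 3 SD, cut at about 5.5% in these data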
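Dosing: 11.9 µM single point; system: parasite MetRS enzyme; technique: luminescence of leftover ATP; times: 15 min enzyme-compound preincubation, 2 h reaction, 10 min detection, 25 °C; replicates: each compound tested once; read-out basis: percent inhibition relative to median high and low control wells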
sPLA2 confirm = human GIII-sPLA2 inhibition, confirmation. recombinant hGIII-sPLA2, BODIPY PC-A2 QFRET fluorescence. inhibition, % at 12.2 µM. shares compounds with sPLA2-III inh. 34% of 2,000 active;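 active = mean inhibition across triplicates above the hit cutoff set in the earlier primary screen, cut at about 19% in these data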
535nm interf = counter-screen for HGIII-sPLA2 inhibitors: 535nm fluorescence interference; 8.5% of 2,000 active; shares compounds with sPLA2-III inh; BODIPY FL product fluorescence interference, QFRET; inhibition, % at 12.2 µM;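 active = average inhibition above the solvent-only control mean plus 3 SD, cut at about 6% in these data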
535nm interf DR = counter-screen for HGIII-sPLA2 inhibitors: 535nm fluorescence interference, dose response | shares compounds with sPLA2-III inh | 240 tested, under 10 active | BODIPY FL product fluorescence interference, cell-free | IC50, µM;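 active = IC50 at or below 10 µM; inactive = IC50 above 10 µM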
A number is an active result; n = inactive; x = no result shown.

SMILES	PLC-beta3 inh	PLCg1 inh	sPLA2-III inh	TbMetRS inhib	sPLA2 confirm	535nm interf	others
O=C(CN1CCN(C2CCCCC2)CC1)NCCC1=CCCCC1	n	n	19.9	n	n	n
Cc1ccc(-c2nn(-c3ccccc3)cc2CO)cc1	n	n	n	n	x	x
NS(=O)(=O)c1cccc(NC(=O)c2cccs2)c1	n	n	21	n	n	n
CCCC(=O)NC(=S)Nc1nc(-c2ccc(OC)cc2)cs1	n	n	23	n	24	n
Cc1cc(NC(=O)C(C)C)ncc1NC(=O)c1ccco1	n	n	20.0	n	n	n
C[C@H]1COc2cc(N3CCCC3)ccc2S(=O)(=O)N1	n	n	n	x	x	x
COc1cc2cc(CN(CCc3ccccc3C)C(=S)NCCCN(C)C)c(=O)[nH]c2cc1OC	n	n	n	n	x	x
O=C(Nc1sc2c(c1-c1nc3ccccc3s1)CCNC2)C(F)(F)F	n	n	n	x	x	x
O=C(O)/C=C/C(=O)NCCc1cccc(Cl)c1	n	n	n	n	x	x
O=C(NC(=S)NNC(=O)c1ccccc1O)c1cccs1	n	n	30	n	30	n	535nm interf DR=n
CCOc1c(Cl)cc(CNc2ccc(S(N)(=O)=O)cc2)cc1OC	n	n	n	n	x	x
O=C(CSc1ccccc1)NNC(=O)c1ccccc1O	n	n	20	n	n	n
NC(c1csc(NC(=O)Nc2ccccc2)n1)C1CCCCC1 (stereo not given)	n	n	22	n	n	n
CCCCOc1ccc(C(=O)NC2CCCCN(CC)C2=O)cc1 (stereo not given)	n	n	n	x	x	x
Cc1ccccc1NC(=O)CCCNC(=O)c1ccc(Cl)cc1	n	n	n	n	x	x
Cc1nn(C)c(C(=O)NNC(=S)NC2CCCCC2)c1Br	n	n	22.7	n	21.7	n
C=CCN1C(=O)c2ccc(C(=O)OCC(=O)Nc3ccccc3OC)cc2C1=O	n	n	20	n	n	n
COc1ccc(CNC(=O)c2cc(-c3ccccc3)c(N3CCOCC3)s2)cc1OC	n	n	n	x	x	x
Cn1c(SC/C=C/c2ccccc2)nnc1-c1ccco1	n	n	n	n	x	x
O=C(Nc1cccc(C(F)(F)F)c1)c1csc(COCCO)n1	n	n	n	n	x	x
O=C(NNc1nc(-c2ccccc2)cs1)c1cccs1	n	n	33	n	49	11
CCCN(CCC)C(=O)c1oc2ccccc2c1NC(=O)Cc1cccc(OC)c1	n	n	19.6	n	n	n
CCNC(=O)N1CCN(c2ccc(N3CCN(C(=O)NCC)[C@@H](C)C3)c(C)c2)[C@@H](C)C1	n	n	n	x	x	x
CCSC1=NC(=O)/C(=C2/C=Cc3ccccc3N2CC)S1	n	n	21	n	46	9.6
CC1(NC(=S)NCCO)CCS(=O)(=O)C1 (stereo not given)	n	n	20	n	n	n
SMILES	PLC-beta3 inh	PLCg1 inh	sPLA2-III inh	TbMetRS inhib	sPLA2 confirm	535nm interf	others
Cc1ccc(O)c(CNc2cnc3ccccc3c2)c1	n	n	n	n	x	x
CC(C)(C)c1csc(NNC(=O)c2ccc(Br)cc2)n1	n	n	47	n	49	n	535nm interf DR=n
CC(C)C[C@H](NC(=O)c1ccccc1)C(=O)N1CCC[C@H]1C(=O)NCc1ccccc1	n	n	n	x	x	x
O=C(NNC(=S)Nc1ccc(Cl)cc1)c1ccccc1	n	n	19	n	39	n	535nm interf DR=n
Cc1[nH]c2ccccc2c1/C=N/NC(N)=S	n	n	20.9	n	n	n
Cc1cc(=O)[nH]c(SCC(=O)N2CCCC2)n1	n	n	20	n	n	n
Cc1ccc(C)c(N2CCN(C(=O)CCCN3C(=S)NC(C)(C)CC3C)CC2)c1 (stereo not given)	n	n	22	n	21	n
Oc1ccccc1C=NNC(=S)NC1CC2C=CC1C2 (stereo not given)	n	n	20.6	n	23.6	n
